Activity, IC50 and MIC data for five molecules are collected here from ChEMBL document CHEMBL1157404, “Linear and cyclic peptides from the entomopathogenic bacterium Xenorhabdus nematophilus” (J Nat Prod, 2008).

Experiment [1] relates to Xanthomonas campestris. Description: Antibacterial activity against Xanthomonas campestris DSM 2405 at 40 ug/mL. The class given is functional, organism-based.
Experiment [2] relates to Ralstonia solanacearum. The experiment in a line: Antibacterial activity against Ralstonia solanacearum DSM 9544 at 40 ug/mL. The class given is functional, organism-based.
In experiment [3] the test system is Pseudomonas syringae. Description: Antibacterial activity against Pseudomonas syringae var.aptata DSM 50252 at 40 ug/mL. The class given is functional, organism-based.
Experiment [4] deals with Bacillus subtilis. Description: Antibacterial activity against Bacillus subtilis DSM 347 at 40 ug/mL. The class given is functional, organism-based.
The test system of experiment [5] is Mammaliicoccus lentus. The experiment in a line: Antibacterial activity against Staphylococcus lentus DSM 6672 at 40 ug/mL. The class given is functional, organism-based.
The subject of experiment [6] is Pseudomonas fluorescens. Description: Antibacterial activity against Pseudomonas fluorescens NCIMB 10586 at 40 ug/mL. The class given is functional, organism-based.
The test system of experiment [7] is Erwinia amylovora. The experiment in a line: Antibacterial activity against Erwinia amylovora at 40 ug/mL. The class given is functional, organism-based.
Experiment [8] has as its system Artemia salina. Description: Toxicity against Artemia salina assessed as number of immotile nauplii per well after 24 hrs. The class given is organism-based. The method, boiled down: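 Compounds were serially diluted 2-fold over 50 to 0.781 µg/well in microplate wells, and the wells were dried before the brine shrimp nauplii were exposed.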
In experiment [9] the test system is Escherichia coli. The experiment in a line: Antibacterial activity against Escherichia coli K12 DSM 489 at 40 ug/mL. The class given is functional, organism-based.
For experiment [10], the system named is Nakaseomyces glabratus. The experiment in a line: Antifungal activity against Candida glabrata DSM 6425 at 40 ug/mL. The class given is functional, organism-based.
The subject of experiment [11] is Ralstonia solanacearum. Description: Antibacterial activity against Ralstonia solanacearum DSM 9544. The class given is functional.
For experiment [12], the system named is Pseudomonas syringae. Description: Antibacterial activity against Pseudomonas syringae var.aptata DSM 50252. The class given is functional.
For experiment [13], the system named is Bacillus subtilis. The experiment in a line: Antibacterial activity against Bacillus subtilis DSM 347. The class given is functional.
Experiment [14] deals with Pseudomonas fluorescens. Description: Antibacterial activity against Pseudomonas fluorescens NCIMB 10586. The class given is functional.
Experiment [15] deals with Erwinia amylovora. Description: Antibacterial activity against Erwinia amylovora. The class given is functional.
For experiment [16], the system named is Galleria mellonella. The experiment in a line: Insecticidal activity against Galleria mellonella after 6 days. The class given is functional, organism-based. The gist of the method: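 Oral toxicity test on greater wax moth larvae. Compounds were dissolved at 1 mg/mL in 50% aqueous EtOH. Larvae were held at 35 °C for 6 days, then mortality and ability to spin silk were recorded. Four replicates were run, with two for one compound.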

The test system of experiment [17] is Xanthomonas campestris. Description: Antibacterial activity against Xanthomonas campestris DSM 2405. The class given is functional.
Experiment [18] relates to Mammaliicoccus lentus. Description: Antibacterial activity against Staphylococcus lentus DSM 6672. The class given is functional.

Values after ≈ are worked out from the molar mass of the structure shown. Active and inactive are the calls of the source. No cut-off for these calls is given here. Bridge positions count the residues as written; N and C are the ends. Square brackets hold non-standard residues; d marks the D form. Peptide text beside a SMILES is read from it. * marks the point of attachment. NMeF = CN[C@@H](Cc1ccccc1)C(=O)O; NMeL = CN[C@@H](CC(C)C)C(=O)O; NHPhenethyl = c1ccc(CCN*)cc1; PhAc = O=C(Cc1ccccc1)*; βAla = NCCC(=O)O

On to `CN[C@@H](CC(C)C)C(=O)N(C)[C@@H](Cc1ccccc1)C(=O)NCCc1ccccc1` [XENORTIDE A] (H-[NMeL]-[NMeF]-NHPhenethyl), for which the outcome in [1], in [2], in [3], in [4], in experiment [5] and in experiment [6] was inactive. Moreover, the result in experiment [7], in experiment [9] and in experiment [10] was inactive. Also, the IC50 in [8] stood at 200 µg/mL (≈ 488 µM).

Turning to `CC[C@H](C)C(=O)C(=O)NCCc1c[nH]c2ccccc12` [NEMATOPHIN], the outcome in experiment [1], in experiment [2], in [3], in experiment [4], in experiment [5] and in experiment [6] was inactive. Also, the result in [7], in [9] and in experiment [10] was inactive. The IC50 in experiment [8] was 50 µg/mL (≈ 184 µM).

As for `CN[C@@H](CC(C)C)C(=O)N(C)[C@@H](Cc1ccccc1)C(=O)NCCc1c[nH]c2ccccc12` [XENORTIDE B], the result in [1], in [2], in [3], in [4], in experiment [5] and in experiment [6] was inactive. For the same molecule, the outcome in [7], in [9] and in experiment [10] was inactive. Moreover, the IC50 in experiment [8] stood at 200 µg/mL (≈ 446 µM).

Regarding `C[C@H]1OC(=O)CCNC(=O)[C@H](Cc2c[nH]c3ccccc23)NC(=O)[C@H](Cc2c[nH]c3ccccc23)NC(=O)[C@H]1NC(=O)Cc1ccccc1` [XENEAMATIDE] (PhAc-TWW[βAla]; ester 1-C), the MIC in experiment [11], in experiment [12], in experiment [13], in experiment [14] and in experiment [15] was 10 µg/mL (≈ 15.1 µM) in each case. In addition, the result in experiment [16] was Active.

For `CC(C)CC(NC(=O)[C@@H](O)[C@@H](O)C1CCCN1)C1Cc2cccc(O)c2C(=O)O1` (stereo partly specified), the MIC was determined as 40 µg/mL (≈ 98.4 µM) in experiment [17], 40 µg/mL (≈ 98.4 µM) in experiment [12] and 20 µg/mL (≈ 49.2 µM) in experiment [13]. Besides, the Activity in experiment [18] is recorded as 70%. Also, the IC50 in experiment [8] came out at 9 µg/mL (≈ 22.1 µM).

By IC50 is commonly meant the point on the concentration scale where inhibition reaches its midpoint. Broadly, the MIC is the least concentration at which growth counts as inhibited. Lower therefore signals inhibition by little substance.
